Laboratory results: article PMC3621463 (Nature Communications, 2012)

Columns and labels:
p53 = p53 protein level, immunoblot; type: cell-based; settings: U2OS cells, PIMT siRNA/shRNA or ectopic PIMT expression
p53-HDM2 interaction = experiment: p53-HDM2 co-immunoprecipitation; type: cell-based; settings: U2OS cells (PIMT siRNA) or H1299 cells (HA-p53, Flag-PIMT)
Procedure, shortened: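 Supernatants were incubated overnight at 4 °C with FLAG-, HA- or p53-antibody agarose and washed twice. Eluates were boiled 5 min, run on 4–12% Bis–Tris gels and immunoblotted with HRP-conjugated primary antibodies using chemiluminescence.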

p53 ubiquitination = experiment: p53 ubiquitination; type: cell-based; settings: U2OS or H1299 cells, MG132 40 μM
[1] = test system: p21 or Bax promoter luciferase; experiment: Luciferase assay, p53-dependent transcription; type: cell-based; settings: H1299 cells, p21-luc or Bax-luc; n=4
PIMT = experiment: In vitro methylation assay with recombinant GST-PIMT; type: biochemical; settings: GST-p53 1–82 methylated by GST-PIMT or His-PIMT, followed by NaOH; fluorography
U2OS cells = experiment: Flow cytometry, early apoptosis, adriamycin; type: cell-based; settings: adriamycin 1 μg ml−1, one day; control cells (control siRNA); n=4
Procedure, shortened: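 U2OS cells were transfected with PIMT or control siRNA. After 2 days they were treated with adriamycin, and apoptotic cells were scored by flow cytometry one day later. At least 10,000 cells were analysed per treatment. Significance was tested by Student's t-test.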

protein L-isoaspartyl methyltransferase [PIMT]
p53 protein level (p53): decreased the p53 protein levels in a dose-dependent manner
p53-HDM2 interaction (p53-HDM2 interaction): enhanced
ubiquitination of p53 (p53 ubiquitination): increased p53 ubiquitination
p53-dependent transcription [1]: inhibited the p53-dependent transcription of both reporter genes

p53 (amino acids 1–82): N terminus of p53 (amino acids 1–82)
methylation after alkaline treatment (PIMT): removed upon alkaline treatment

COc1cccc2c1C(=O)c1c(O)c3c(c(O)c1C2=O)C[C@@](O)(C(=O)CO)C[C@@H]3O[C@H]1C[C@H](N)[C@H](O)[C@H](C)O1 [adriamycin]
early apoptosis (U2OS cells): 19.5%
